According to ChEMBL document CHEMBL1268863, “Bioactive Cycloperoxides Isolated from the Puerto Rican Sponge Plakortis halichondrioides” (J Nat Prod, 2010):
In brackets after ≈: the same amount, converted by molar mass.

Legend:
[1] = system: Mycobacterium tuberculosis; assay: Antimycobacterial activity Mycobacterium tuberculosis H37Rv; type: functional, organism-based
A2058 [2] = assay: Cytotoxicity against human A2058 cells after 48 hrs by MTT assay; type: functional, cell-based; conditions: A2058, 48 h
Summary of the method: (§1)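 Cells cultured in RPMI-1640 or DMEM with 10% FBS and penicillin/streptomycin at 37 °C, 5% CO2, then seeded at 5,000/well and left overnight. Compound given at 0.1, 0.5, 1, 5, 10, 20 and 50 µM for 48 h with a DMSO vehicle control. Viability read by MTS formazan absorbance at 490 nm, in quadruplicate, and IC50 derived from the dose series.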

A2058 [3] = assay: Cytotoxicity against human A2058 cells at 10 uM after 48 hrs […]; type: functional
DU-145 [4] = assay: Cytotoxicity against human DU145 cells after 48 hrs by MTT assay; type: functional, cell-based; conditions: DU-145, 48 h; summary of the method: as §1
DU-145 [5] = assay: Cytotoxicity against human DU145 cells at 10 uM after 48 hrs […]; type: functional
Plasmodium falciparum = assay: Antimicrobial activity against chloroquine-resistant Plasmodium falciparum W2; type: functional, organism-based
Summary of the method: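 Chloroquine-resistant W2 strain tested, with chloroquine as positive control; IC50 reported in µg/mL.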

Row | SMILES | IC50 [1] [µg/mL] | IC50 (A2058 [2]) [µM] | Activity (A2058 [3]) [%] | IC50 (DU-145 [4]) [µM] | Activity (DU-145 [5]) [%] | IC50 (Plasmodium falciparum) [µg/mL]
1 | CCCCCCCCCCCCCCCC[C@]1(C)C[C@]2(C)OC(=O)C[C@@H]2OO1 | 68 (≈ 171 µM) | 0.8 | 8 | 2 | 13 | 0.3 (≈ 0.756 µM)
2 | CC/C=C/C=C/C=C/CCCCCCCC[C@]1(C)C[C@@](C)(CC(=O)OC)OO1 [EPIPLAKINIC ACID F METHYL ESTER] | 62 (≈ 158 µM) | > 10 | 86 | > 10 | 92 | 4 (≈ 10.2 µM)
3 | CCCCCCCCCCCCCCCC[C@]1(C)C[C@@](C)(O)CC(=O)O1 | 30 (≈ 81.4 µM) | > 10 | 60 | > 10 | 102 | > 10
4 | CCCCCCCCCCCCCCCC[C@]1(C)C[C@@](C)(CC(=O)OC)OO1 | – | > 10 | 69 | 8 | 38 | > 10
5 | CC/C=C/C=C/C=C/CCCCCCCC[C@@]1(C)C[C@](C)(CC(=O)O)OO1 [EPIPLAKINIC ACID F] | 92 (≈ 243 µM) | > 10 | 51 | 1 | 15 | 3 (≈ 7.92 µM)
6 | CCCCCCCCCCCCCCCC[C@@](C)(O)C[C@](C)(O)CC(=O)OC | – | > 10 | 79 | > 10 | 81 | > 10
7 | C[C@]1(CC(=O)O)C[C@@](C)(CCCCCCCCC(=O)O)OO1 [EPIPLAKINIDIOIC ACID] | – | 3 | 23 | 4 | 31 | 0.3 (≈ 0.948 µM)
8 | C[C@@](O)(CCCCCCCCCc1ccc(O)cc1)C[C@]1(C)OC(=O)C[C@@H]1O | – | > 10 | 81 | > 10 | 95 | 7 (≈ 17.8 µM)
9 | C[C@@]1(CCCCCCCCCc2ccc(O)cc2)C[C@]2(C)OC(=O)C[C@@H]2OO1 [PLAKORTOLIDE F] | 59 (≈ 151 µM) | > 10 | 71 | > 10 | 62 | –
10 | CCCCCCCCCCCCCCCC[C@@](C)(O)C[C@]1(C)OC(=O)C[C@@H]1O | 13 (≈ 32.6 µM) | 24 | 75 | 24 | 79 | 0.6 (≈ 1.51 µM)
11 | CC/C=C/C=C/C=C/CCCCCCCC[C@]1(C)C[C@]2(C)OC(=O)C[C@@H]2OO1 [PLAKORTOLIDE J] | 71 (≈ 182 µM) | > 10 | 106 | > 10 | 112 | > 10
